Test results as given in ChEMBL document CHEMBL1123950, “N-(Retinoyl)amino acids. Synthesis and chemopreventive activity in vitro” (1988).

Tests used:
L1210 [1] = test: Inhibition of proliferation of L1210 cells in culture at a conc 1 ug/mL; assay type: functional, Mus musculus; design: scale not given: the % may be the effect or the level left
Summary of the method: (§1)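 L1210 suspension of about 10⁵ cells treated with retinoid at 1-40 μg/mL, 37 °C for 48 h; cells counted at 0 and 48 h, three cultures averaged per concentration. % of control = 100 × (treated 48 h − 0 h count)/(control 48 h − 0 h count).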

HEp-2 [2] = test: Viability of human epidermoid carcinoma cells (H.Ep-2) at a conc 20 ug/mL; assay type: functional
Summary of the method: (§2)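 Human epidermoid carcinoma H.Ep.-2 cells, clone-colony viability assay with retinoid at 1-40 μg/mL; incubated 37 °C for 12 days, stained, colonies counted. % of control = 100 × treated colonies/control colonies.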

HEp-2 [3] = test: Viability of human epidermoid carcinoma cells (H.Ep-2) at a conc 10 ug/mL; assay type: functional; summary of the method: as §2
HEp-2 [4] = test: Viability of human epidermoid carcinoma cells (H.Ep-2) at a conc 40 ug/mL; assay type: functional; summary of the method: as §2
HEp-2 [5] = test: Viability of human epidermoid carcinoma cells (H.Ep-2) at a conc 1 ug/mL; assay type: functional; summary of the method: as §2
L1210 [6] = test: Inhibition of proliferation of L1210 cells in culture at a conc 10 ug/mL; assay type: functional, Mus musculus; design: scale not given: the % may be the effect or the level left; summary of the method: as §1
L1210 [7] = test: Inhibition of proliferation of L1210 cells in culture at a conc 20 ug/mL; assay type: functional, Mus musculus; design: scale not given: the % may be the effect or the level left; summary of the method: as §1
Cricetinae gen. sp. [8] = test: Cultures with mild degree of squamous metaplasia at a conc of 10e-8 M; assay type: functional, Cricetulus griseus
Summary of the method: (§3)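 Tracheas from 29-31-day-old hamsters fed a vitamin A free diet; cultured in serum-free CMRL 1066 (insulin 1.0 μg/mL, hydrocortisone hemisuccinate 0.1 μg/mL, glutamine 2 mM, Garamycin 50 μg/mL), 50% O2/45% N2/5% CO2, rocked, 36 °C. Retinoid-free 3 days, then retinoid in DMSO (final 0.1%) for 7 days; medium and gas changed three times. Formalin-fixed day 10; squamous metaplasia graded: mild 2-10%, marked 10-40%, severe >40%.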

Cricetinae gen. sp. [9] = test: Cultures with mild degree of squamous metaplasia at a conc of 10e-9 M; assay type: functional, Cricetulus griseus; summary of the method: as §3
Cricetinae gen. sp. [10] = test: Cultures with marked degree of squamous metaplasia at a conc of 10e-10 M; assay type: functional, Cricetulus griseus; summary of the method: as §3
Cricetinae gen. sp. [11] = test: Reversal of keratinization in vitamin A deficient hamster trachea culture at a conc of 10e-8 M; assay type: functional, Cricetulus griseus; conditions: read-out: ED50 (the source's name)
Summary of the method: (§4)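 Tracheas from 29-31-day-old hamsters kept on a vitamin A free diet, cultured in serum-free CMRL 1066 (insulin 1.0 μg/mL, hydrocortisone hemisuccinate 0.1 μg/mL, glutamine 2 mM, Garamycin 50 μg/mL), 50% O2/45% N2/5% CO2, rocked at 36 °C. Retinoid-free for 3 days, then retinoid in DMSO (0.1% final) for 7 days. Fixed in formalin; squamous metaplasia graded mild 2-10%, marked 10-40%, severe >40%.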

Cricetinae gen. sp. [12] = test: Cultures with mild degree of squamous metaplasia at a conc of 10e-11 M; assay type: functional, Cricetulus griseus; summary of the method: as §3
Cricetinae gen. sp. [13] = test: Cultures with minimal degree of squamous metaplasia at a conc of 10e-10 M; assay type: functional, Cricetulus griseus; summary of the method: as §3
Cricetinae gen. sp. [14] = test: Cultures with marked degree of squamous metaplasia at a conc of 10e-8 M; assay type: functional, Cricetulus griseus; summary of the method: as §3
Cricetinae gen. sp. [15] = test: Cultures with minimal degree of squamous metaplasia at a conc of 10e-8 M; assay type: functional, Cricetulus griseus; summary of the method: as §3
Cricetinae gen. sp. [16] = test: Cultures with severe degree of squamous metaplasia at a conc of 10e-9 M; assay type: functional, Cricetulus griseus; summary of the method: as §3
Cricetinae gen. sp. [17] = test: Cultures with minimal degree of squamous metaplasia at a conc of 10e-9 M; assay type: functional, Cricetulus griseus; summary of the method: as §3
Cricetinae gen. sp. [18] = test: Cultures with marked degree of squamous metaplasia at a conc of 10e-9 M; assay type: functional, Cricetulus griseus; summary of the method: as §3
Cricetinae gen. sp. [19] = test: Cultures with mild degree of squamous metaplasia at a conc of 10e-10 M; assay type: functional, Cricetulus griseus; summary of the method: as §3
Cricetinae gen. sp. [20] = test: Cultures with severe degree of squamous metaplasia at a conc of 10e-8 M; assay type: functional, Cricetulus griseus; summary of the method: as §3
Cricetinae gen. sp. [21] = test: Cultures with marked degree of squamous metaplasia at a conc of 10e-11 M; assay type: functional; summary of the method: as §3
Cricetinae gen. sp. [22] = test: Cultures with severe degree of squamous metaplasia at a conc of 10e-11 M; assay type: functional, Cricetulus griseus; summary of the method: as §3
Cricetinae gen. sp. [23] = test: Cultures with no evidence of squamous metaplasia at a conc of 10e-8 M; assay type: functional, Cricetulus griseus; summary of the method: as §3
Cricetinae gen. sp. [24] = test: Cultures with no evidence of squamous metaplasia at a conc of 10e-10 M; assay type: functional, Cricetulus griseus; summary of the method: as §3
Cricetinae gen. sp. [25] = test: Cultures with severe degree of squamous metaplasia at a conc of 10e-10 M; assay type: functional, Cricetulus griseus; summary of the method: as §3
Cricetinae gen. sp. [26] = test: Cultures with minimal degree of squamous metaplasia at a conc of 10e-11 M; assay type: functional, Cricetulus griseus; summary of the method: as §3
Cricetinae gen. sp. [27] = test: Cultures with no evidence of squamous metaplasia at a conc of 10e-9 M; assay type: functional, Cricetulus griseus; summary of the method: as §3
Cricetinae gen. sp. [28] = test: Cultures with no evidence of squamous metaplasia at a conc of 10e-11 M; assay type: functional, Cricetulus griseus; summary of the method: as §3
Cricetinae gen. sp. [29] = test: Reversal of keratinization in vitamin A deficient hamster trachea culture; assay type: functional, Cricetulus griseus; conditions: read-out: ED50 (the source's name); summary of the method: as §4

CC1=C(/C=C/C(C)=C/C=C/C(C)=C/C(=O)NCC(=O)O)C(C)(C)CCC1
Control (L1210 [1]): 68% | Control (HEp-2 [2]): 12% | Control (HEp-2 [3]): 67% | Control (HEp-2 [4]): 13% | Control (HEp-2 [5]): 116% | Control (L1210 [6]): 70% | Control (L1210 [7]): 19%

CC1=C(/C=C/C(C)=C/C=C/C(C)=C\C(=O)NC(Cc2ccccc2)C(=O)O)C(C)(C)CCC1 (stereo unspecified)
Culture (Cricetinae gen. sp. [8]): 13% | Culture (Cricetinae gen. sp. [9]): 20% | Culture (Cricetinae gen. sp. [10]): 36% | EC50 (Cricetinae gen. sp. [11]): 0.6 nM | Culture (Cricetinae gen. sp. [12]): 14% | Culture (Cricetinae gen. sp. [13]): 0% | Culture (Cricetinae gen. sp. [14]): 20% | Culture (Cricetinae gen. sp. [15]): 0% | Culture (Cricetinae gen. sp. [16]): 7% | Culture (Cricetinae gen. sp. [17]): 0% | Culture (Cricetinae gen. sp. [18]): 20% | Culture (Cricetinae gen. sp. [19]): 21% | Culture (Cricetinae gen. sp. [20]): 7% | Culture (Cricetinae gen. sp. [21]): 43% | Culture (Cricetinae gen. sp. [22]): 14% | Culture (Cricetinae gen. sp. [23]): 60% | Culture (Cricetinae gen. sp. [24]): 29% | Culture (Cricetinae gen. sp. [25]): 14% | Culture (Cricetinae gen. sp. [26]): 0% | Culture (Cricetinae gen. sp. [27]): 53% | Culture (Cricetinae gen. sp. [28]): 29%

CCNC(=O)\C=C(C)/C=C/C=C(C)/C=C/C1=C(C)CCCC1(C)C
Control (L1210 [1]): 84% | Control (HEp-2 [2]): 10% | Control (HEp-2 [3]): 13% | Control (HEp-2 [4]): 15% | Control (HEp-2 [5]): 59% | Control (L1210 [6]): 77% | EC50 (Cricetinae gen. sp. [29]): 0.3 nM | Control (L1210 [7]): 54%
